Test results reported in the array DNA melting data of Ke et al. (doi:10.1101/2024.01.08.574731).

Experiments:
[1] = folding enthalpy; higher = less favourable; fluorescence melt of hairpins on a sequencing array, two-state fit; conditions: sodium 0.088 M
In short: (§1)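 Hairpins were imaged by Cy3 fluorescence on a sequenced MiSeq flow cell with annealed Cy3 and quencher oligos, in 50 mM Na-HEPES pH 8.0, 25 mM NaCl, in 2.5 °C steps up to 60 °C. Bootstrapped two-state fits of normalised signals gave melting temperature and folding enthalpy. Four replicates were combined by inverse variance, and fitted temperatures were raised by 9.35 °C to match UV melts.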

[2] = melting temperature; fluorescence melt of hairpins on a sequencing array, two-state fit, raised by 9.35 °C to match UV melts; conditions: sodium 0.088 M
In short: as §1

Row | Sequence | folding enthalpy [1] | Tm [2]
1 | GACCAAGGAAACTCGGTC ((((.((....)).)))) | -29.3 kcal/mol | 37.8 °C
2 | GATCATTTATATGATC ((((((....)))))) | -35.6 kcal/mol | 48.4 °C
3 | GCGCTCGAAAGAGTTCGC ((((((....)))..))) | -22.1 kcal/mol | 43.8 °C
4 | GTCGTGCGAAAGCAAGAC (((.(((....))).))) | -34.7 kcal/mol | 59.7 °C
5 | GAGTTCCGAAAGGATCTC (((.(((....))).))) | -29.3 kcal/mol | 47.3 °C
6 | GTGACAGGAAACTGTCGC (.(((((....))))).) | -30.2 kcal/mol | 53.9 °C
7 | GAGTTGCGAAAGCATCTC (((.(((....))).))) | -28.6 kcal/mol | 50.1 °C
8 | GCCAATGGAAACATCGGC (((.(((....))).))) | -28.9 kcal/mol | 44 °C
9 | GGCAAATCGAAAGATGCC (((..(((....)))))) | -29.8 kcal/mol | 47.6 °C
10 | GATCCTAGCAAGGATC ((((((....)))))) | -33.2 kcal/mol | 52.8 °C
11 | GATCTACGGGTAGATC ((((((....)))))) | -42.6 kcal/mol | 51.1 °C
12 | GTTATAGCGAAAGCTAAC (((..(((....)))))) | -14.3 kcal/mol | 29.9 °C
13 | CGCCTGCGGAAACGCGCG (((..(((....)))))) | -16.9 kcal/mol | 42.1 °C
14 | GATCTTCGGTAAGATC ((((((....)))))) | -34 kcal/mol | 41.3 °C
15 | GCCCGGCGAAAGCTGAGC ((.(.((....)).).)) | -18.3 kcal/mol | 48.7 °C
16 | GTTTCGGGAAACCAAAAC ((((.((....)).)))) | -19.6 kcal/mol | 35.1 °C
17 | GCAGGTGGAAACGCTTGC (((.(.(....).).))) | -23 kcal/mol | 46.6 °C
18 | GGTCACCGAAAGGTACC (((.(((....)))))) | -19.7 kcal/mol | 47.1 °C
19 | GATCATGCTTATGATC ((((((....)))))) | -35.9 kcal/mol | 48 °C
20 | GGATGTCGAAAGACCTCC (((.(((....))).))) | -29 kcal/mol | 46.5 °C
21 | GATCAGTTGCCTGATC ((((((....)))))) | -41.1 kcal/mol | 51.4 °C
22 | GCGCACGAAAGTGCTCGC ((((((....)))..))) | -13.5 kcal/mol | 48.4 °C
23 | GGCCTGCGAAAGCATGCC (((.(((....))).))) | -28.2 kcal/mol | 58.4 °C

Row | Sequence | folding enthalpy [1] | Tm [2]
24 | GATCAGGGTACTGATC ((((((....)))))) | -41 kcal/mol | 55.5 °C
25 | GATCACTCAGTGATC ((((((...)))))) | -35.5 kcal/mol | 58.3 °C
26 | GGTGGCGAAAGCCGGACC ((((((....)))..))) | -12.1 kcal/mol | 46.8 °C
27 | GATCAGCGAAAGCTTATC (((.(((....))).))) | -20.2 kcal/mol | 38.9 °C
28 | GTATACGAAAGTATAC ((((((....)))))) | -28.4 kcal/mol | 54.2 °C
29 | GGTATCGGAAACGGTATC (.((.((....)).)).) | -26.1 kcal/mol | 30.9 °C
30 | GCCCGCGAAAGCGTGGGC ((((((....)))..))) | -24.9 kcal/mol | 68.6 °C
31 | GGAGTCGGAAACGATTCC (((.(((....))).))) | -30.1 kcal/mol | 50.3 °C
32 | GTAAATCGAAAGATATAC (((.(((....))).))) | -12.1 kcal/mol | 29.7 °C
33 | GCTACGCGAAAGCGCGGC ((..(((....)))..)) | -16.1 kcal/mol | 51 °C
34 | GACCTACGAAAGTAAGTC (((.(((....))).))) | -23.1 kcal/mol | 38 °C
35 | GGTATCGAAAGATTTACC ((((((....)))..))) | -27.8 kcal/mol | 28.5 °C
36 | GGTTGCGAAAGCACAACC ((((((....)))..))) | -19.6 kcal/mol | 44.2 °C
37 | GGCAAGGAAACTTGCC ((((((....)))))) | -37 kcal/mol | 64.7 °C
38 | GTAAGAGCGAAAGCTTAC (((..(((....)))))) | -14.9 kcal/mol | 33.5 °C
39 | GAGGGGACGAAAGTCCTC (((..(((....)))))) | -8.85 kcal/mol | 41.2 °C
40 | GCCGTTGGAAACAACAGC ((.((((....)))).)) | -18.7 kcal/mol | 41.6 °C
41 | GATCGTTTGTACGATC ((((((....)))))) | -37.3 kcal/mol | 56 °C
42 | GATCAGGCAGCTGATC ((((((....)))))) | -34.2 kcal/mol | 52.4 °C
43 | GTTGGAGCGAAAGCTAAC (((..(((....)))))) | -21.4 kcal/mol | 36.9 °C
44 | GGGATCGAAAGATTACCC ((((((....)))..))) | -17.4 kcal/mol | 32.4 °C
45 | GGGCAGCGAAAGCTCCC (((.(((....)))))) | -20.3 kcal/mol | 57.3 °C
46 | GGGTTGCGAAAGCATCCC (((.(((....))).))) | -34.1 kcal/mol | 59.1 °C

Row | Sequence | folding enthalpy [1] | Tm [2]
47 | GGCACCGGAAACGACGCC (((..((....))..))) | -29.9 kcal/mol | 42 °C
48 | GAGTACGGAAACGTACTC (((((((....))))))) | -42.5 kcal/mol | 64 °C
49 | GTCGTGCGAAAGCAGAC (((.(((....)))))) | -21.2 kcal/mol | 56.5 °C
50 | TACTGGAAACAGTA (((((....))))) | -15.8 kcal/mol | 36.8 °C
51 | GCGCCGCGAAAGCGCCGC (((.(((....))).))) | -22.4 kcal/mol | 65.2 °C
52 | GATCCCACATGGGATC ((((((....)))))) | -45.5 kcal/mol | 60.8 °C
53 | GGAAGCGGAAACGCTCCC ((.((((....)))).)) | -19.8 kcal/mol | 52.4 °C
54 | GTCGTGCCGAAAGGCGAC (((..(((....)))))) | -13.9 kcal/mol | 44.6 °C
55 | GAGGTTGGAAACAGCCTC ((((.((....)).)))) | -32.4 kcal/mol | 50.1 °C
56 | GCTAAGCGAAAGCATGGC ((.(.((....)).).)) | -20.1 kcal/mol | 39.7 °C
57 | GATCCTAATAGGATC ((((((...)))))) | -27.7 kcal/mol | 51.9 °C
58 | GATCAAGAGGTTGATC ((((((....)))))) | -24.2 kcal/mol | 37.9 °C
59 | GTACAGGAAACTGTAC ((((((....)))))) | -41.6 kcal/mol | 52.4 °C
60 | GCCCTGCGAAAGCGGCGC ((.(.((....)).).)) | -15 kcal/mol | 62 °C
61 | GCGAAGGCGAAAGCCCGC (((..(((....)))))) | -18.2 kcal/mol | 59.5 °C
62 | GATCAGACGTCTGATC ((((((....)))))) | -60.5 kcal/mol | 55 °C
63 | GCGAAGCGAAAGCACCGC (((..((....))..))) | -9.92 kcal/mol | 43.8 °C
64 | GATCAAGTCTTGATC ((((((...)))))) | -30.4 kcal/mol | 46.2 °C
65 | GAAGGTGGAAACATCTTC ((((.((....)).)))) | -30.8 kcal/mol | 41.6 °C
66 | GCAACCGAAAGGTTGTGC ((((((....)))..))) | -20.5 kcal/mol | 65.7 °C
67 | GAAAGGGGAAACCTTTTC ((((.((....)).)))) | -27.1 kcal/mol | 34.2 °C
68 | GTCCCAGGAAACTGGGAC (((((((....))))))) | -35.7 kcal/mol | 68.8 °C
69 | GCCTTGAAAAAGGC (((((....))))) | -24.4 kcal/mol | 58.1 °C

Row | Sequence | folding enthalpy [1] | Tm [2]
70 | GGTGGGGGAAACTCCGCC ((.((.(....).)).)) | -26.4 kcal/mol | 49.6 °C
71 | GGTCCTGGAAACGGGATC (.(((.(....).))).) | -28.5 kcal/mol | 38.4 °C
72 | GCTCGACGAAAGTCTAGC (((.(((....))).))) | -41.8 kcal/mol | 49.6 °C
73 | GATCAACATGTTGATC ((((((....)))))) | -56.2 kcal/mol | 54.7 °C
74 | CGCCCGGAAACGGCGCG ((((((....))).))) | -26.8 kcal/mol | 58.4 °C
75 | GGACGCGGAAACGCGCCC ((.((((....)))).)) | -18.6 kcal/mol | 61.8 °C
76 | GGAAGAGAAATCTTCC ((((((....)))))) | -24.1 kcal/mol | 47.7 °C
77 | GTATGTGGAAACATATGC (.((.((....)).)).) | -24.1 kcal/mol | 37.5 °C
78 | GATATAGCGAAAGCTATC (((..(((....)))))) | -10.1 kcal/mol | 33.9 °C
79 | GTAATCGAAAGATTAC ((((((....)))))) | -48.2 kcal/mol | 53.3 °C
80 | GGAGAACGAAAGTTTCC (((.(((....)))))) | -19.7 kcal/mol | 33.4 °C
81 | GTGGTAGGAAACTATCAC (((.(((....))).))) | -28.4 kcal/mol | 44.4 °C
82 | GATCTGTCAGCAGATC ((((((....)))))) | -40.7 kcal/mol | 51.7 °C
83 | GCCCAGCGAAAGCTTAGC ((..(((....)))..)) | -8.7 kcal/mol | 32.8 °C
84 | GTTGTCGAAAGACGCAAC ((((((....)))..))) | -9.32 kcal/mol | 31.9 °C
85 | GATCAGGCTGCTGATC ((((((....)))))) | -46.2 kcal/mol | 50.4 °C
86 | GAACACGAAAGTGCCTTC ((((((....)))..))) | -18.7 kcal/mol | 32.9 °C
87 | GCAAGACGAAAGTCTGC (((.(((....)))))) | -26.7 kcal/mol | 57.7 °C
88 | GTGCGTCCGAAAGGACAC (((..(((....)))))) | -9.8 kcal/mol | 60.4 °C
89 | GGGTGGGGAAACCCACTC (.(((((....))))).) | -16.7 kcal/mol | 53 °C
90 | GAAGGCGCGAAAGCGTTC (((..(((....)))))) | -9.37 kcal/mol | 30.9 °C
91 | GCTTCACGAAAGTGGAGC (((.(((....))).))) | -43.7 kcal/mol | 58.3 °C
92 | GATCTAAAACTAGATC ((((((....)))))) | -21.1 kcal/mol | 31.1 °C
